Consider eight compounds from ChEMBL document CHEMBL1133503 (J Med Chem, 2000).

A short description of experiment [1]: Concentration of drug required to reduce V-79 cell survival to 50% of controls in a SRB assay. In kind it is functional, cell-based. Conditions: Cricetulus griseus, V79. Put shortly: (§1)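 V-79 cells (about 7 × 10³ per 100 μL) preincubated 24 h, then exposed to drug for 3 h under oxic conditions. Washed 5× with HBSS and grown 48 h more. Fixed with TCA and stained with SRB. Bound dye dissolved in 10 mM Tris, spotted on TLC and read by video densitometry. IC50 is the mean of triplicates in one experiment. Ratio is IC50 of sulfide over sulfoxide or sulfone.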

Experiment [2] can be described thus: Relative cytotoxicity is expressed as the ratio of the IC50 values of the corresponding sulfide to sulfoxide or to sulfone. Format: functional, Cricetulus griseus. Put shortly: as §1
The species named for experiment [3] is Rattus norvegicus. The experiment is described as follows: Bioreduction experiment was conducted by incubation of the sulfoxides with rat liver S-9 fractions in anaerobic conditions N2). In kind it is functional. Put shortly: (§2)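 Rat liver S-9 fraction incubated with sulfoxide at 37 °C for 30 min with shaking. Aerobic vials were left open to air. Anaerobic vials were purged with N2 for 10 min before the compound was injected. Cofactor was NADPH, benzaldehyde, 2-hydroxypyrimidine or acetaldehyde, or none. Controls were boiled S-9 and S-9 without cofactors. For menadione, S-9 was preincubated aerobically with 1 equiv for 30 min, then benzaldehyde was added. Sulfide or sulfone was measured by HPLC or TLC densitometry.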

The species named for experiment [4] is Rattus norvegicus. The experiment is described as follows: Reduction potential (SCE) determined by differential pulse polarography of the sulfoxides […]. Format: functional.
The species entered for experiment [5] is Rattus norvegicus. The experiment is described as follows: Bioreduction experiment was conducted by incubation of the sulfoxides with rat liver S-9 fractions in anaerobic conditions (N2, without cofactors). Format: functional. More on the design: concentration or dose not given beside the values. The procedure, abridged: as §2
Experiment [6] is filed under the species Rattus norvegicus. Put plainly: Bioreduction experiment was conducted by incubation of the sulfoxides with rat liver S-9 fractions in anaerobic conditions (N2, benzaldehyde). In kind it is functional. More on the design: concentration or dose not given beside the values. The procedure, abridged: as §2
Experiment [7] is described as follows: Concentration required to reduce cell survival to 10% of controls using V-79 cells in the clonogenic assay, in anaerobic conditions (hypoxic conditions). In kind it is functional. Conditions: Cricetulus griseus, V79. Put shortly: (§3)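 V-79 cells (500 000 per bottle) grown 20 h in MEM with 10% FBS. Hypoxic set gassed 2 h at 37 °C with humidified 95% N2/5% CO2. Drug in ethanol/water or DMF injected through septa. Exposure 3 h under air or hypoxia. Cells trypsinised, counted by trypan blue, 500 plated in triplicate for 6–8 days. Colonies stained with crystal violet, survival relative to solvent control.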

The species entered for experiment [8] is Rattus norvegicus. Put plainly: Bioreduction experiment was conducted by incubation of the sulfoxides with rat liver S-9 fractions in anaerobic conditions (N2). In kind it is functional. Put shortly: as §2
The species entered for experiment [9] is Rattus norvegicus. The experiment is described as follows: Bioreduction experiment was conducted by incubation of the sulfoxides with rat liver S-9 fractions in anaerobic conditions(N2, without cofactors). In kind it is functional. The procedure, abridged: as §2
The species entered for experiment [10] is Rattus norvegicus. The experiment is described as follows: Bioreduction experiment was conducted by incubation of the sulfoxides with rat liver S-9 fractions in anaerobic conditions(N2, menadione). Format: functional. Put shortly:
as §2

Experiment [11] is filed under the species Rattus norvegicus. Put plainly: Bioreduction experiment was conducted by incubation of the sulfoxides with rat liver S-9 fractions in aerobic conditions(air ). Format: functional. Put shortly: as §2
The species entered for experiment [12] is Rattus norvegicus. Put plainly: Bioreduction experiment was conducted by incubation of the sulfoxides with rat liver S-9 fractions in aerobic conditions(air, NADPH). In kind it is functional. The procedure, abridged:
as §2

The species entered for experiment [13] is Rattus norvegicus. Put plainly: Bioreduction experiment was conducted by incubation of the sulfoxides with rat liver S-9 fractions in aerobic conditions(air without cofactors). In kind it is functional. The procedure, abridged: as §2
Experiment [14] in a line: Hypoxic selectivity expressed as the ratio of IC50 values in air and nitrogen. In kind it is functional.
The species named for experiment [15] is Rattus norvegicus. Put plainly: Bioreduction experiment was conducted by incubation of the sulfoxides with rat liver S-9 fractions in aerobic conditions(air, benzaldehyde). In kind it is functional. Put shortly: as §2
Experiment [16] in a line: Concentration required to reduce cell survival to 10% of controls using V-79 cells in the clonogenic assay, in aerobic conditions. Format: functional. Conditions: Cricetulus griseus, V79. The procedure, abridged: as §3
The nature of experiment [17]: Hypoxia-selective cytotoxicity required to reduce cell survival to 10% of controls using V-79 cells in the clonogenic assay, with N2. In kind it is functional. The following applies: Cricetulus griseus, V79. The procedure, abridged:
as §3

The nature of experiment [18]: Hypoxia-selective cytotoxicity required to reduce cell survival to 10% of controls using V-79 cells in the clonogenic assay, with air. Format: functional. The following applies: Cricetulus griseus, V79. The procedure, abridged: as §3
The species named for experiment [19] is Rattus norvegicus. Put plainly: Bioreduction experiment was conducted by incubation of the sulfoxides with rat liver S-9 fractions in aerobic conditions (N2, acetaldehyde). In kind it is functional. Put shortly:
as §2

For experiment [20], the species on record is Rattus norvegicus. Put plainly: Bioreduction experiment was conducted by incubation of the sulfoxides with rat liver S-9 fractions under aerobic(air) in the presence of NADPH. In kind it is functional. Put shortly: (§4)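 Rat liver S-9 incubated with sulfoxide for 30 min at 37 °C, in open vials (air) or in vials purged with N2 for 10 min before dosing. Cofactor was NADPH, NADH, benzaldehyde, 2-hydroxypyrimidine or acetaldehyde. Controls were boiled S-9 or no cofactor. Menadione arm: 30 min aerobic preincubation with 1 equiv, then benzaldehyde. Stopped with CH2Cl2. Sulfide quantified by TLC densitometry as % of sulfoxide. Three experiments, same S-9 batch.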

The species entered for experiment [21] is Rattus norvegicus. The experiment is described as follows: Bioreduction experiment was conducted by incubation of the sulfoxides with rat liver S-9 fractions under anaerobic (N2) in the presence of 2-hydroxypyrimidine. In kind it is functional. The procedure, abridged: as §4
For experiment [22], the species on record is Rattus norvegicus. Put plainly: Bioreduction experiment was conducted by incubation of the sulfoxides with rat liver S-9 fractions under anaerobic (N2) in the presence of NADPH. In kind it is functional. Put shortly: as §4
The species named for experiment [23] is Rattus norvegicus. Put plainly: Bioreduction experiment was conducted by incubation of the sulfoxides with rat liver S-9 fractions under anaerobic (N2) in the presence of acetaldehyde. In kind it is functional. The procedure, abridged:
as §4

For experiment [24], the species on record is Rattus norvegicus. The experiment is described as follows: Bioreduction experiment was conducted by incubation of the sulfoxides with rat liver S-9 fractions under anaerobic (N2) without cofactors. In kind it is functional. Put shortly:
as §4

The species named for experiment [25] is Rattus norvegicus. The experiment is described as follows: Bioreduction experiment was conducted by incubation of the sulfoxides with rat liver S-9 fractions under aerobic(air) in the presence of benzaldehyde. In kind it is functional. The procedure, abridged:
as §4

The species named for experiment [26] is Rattus norvegicus. The experiment is described as follows: Bioreduction experiment was conducted by incubation of the sulfoxides with rat liver S-9 fractions under aerobic(air) without cofactors. In kind it is functional. The procedure, abridged: as §4
The species named for experiment [27] is Rattus norvegicus. Put plainly: Bioreduction experiment was conducted by incubation of the sulfoxides with rat liver S-9 fractions under anaerobic (N2) in the presence of NADH. Format: functional. Put shortly:
as §4

For experiment [28], the species on record is Rattus norvegicus. Put plainly: Bioreduction experiment was conducted by incubation of the sulfoxides with rat liver S-9 fractions in aerobic conditions (N2, NADPH). In kind it is functional. Put shortly:
as §2

For experiment [29], the species on record is Rattus norvegicus. The experiment is described as follows: Bioreduction experiment was conducted by incubation of the sulfoxides with rat liver S-9 fractions in aerobic conditions (air, control). Format: functional. The procedure, abridged:
as §2

The species entered for experiment [30] is Rattus norvegicus. Put plainly: Bioreduction experiment was conducted by incubation of the sulfoxides with rat liver S-9 fractions under anaerobic (N2) in the presence of menadione. Format: functional. Put shortly: as §4
The species named for experiment [31] is Rattus norvegicus. The experiment is described as follows: Bioreduction experiment was conducted by incubation of the sulfoxides with rat liver S-9 fractions in aerobic conditions (air, without cofactors). In kind it is functional. The procedure, abridged: as §2
For experiment [32], the species on record is Rattus norvegicus. Put plainly: Bioreduction experiment was conducted by incubation of the sulfoxides with rat liver S-9 fractions in aerobic conditions (air, NADPH). In kind it is functional. Put shortly: as §2
Experiment [33] is filed under the species Rattus norvegicus. The experiment is described as follows: Bioreduction experiment was conducted by incubation of the sulfoxides with rat liver S-9 fractions under aerobic(air) in the presence of were NADH. In kind it is functional. Put shortly:
as §4

The species named for experiment [34] is Rattus norvegicus. Put plainly: Bioreduction experiment was conducted by incubation of the sulfoxides with rat liver S-9 fractions in aerobic conditions (N2, menadione). Format: functional. Put shortly: as §2
For experiment [35], the species on record is Rattus norvegicus. Put plainly: Bioreduction experiment was conducted by incubation of the sulfoxides with rat liver S-9 fractions under anaerobic (N2) with conditions boiled S-9 fractions. In kind it is functional. Put shortly:
as §4

Experiment [36] is filed under the species Rattus norvegicus. Put plainly: Bioreduction experiment was conducted by incubation of the sulfoxides with rat liver S-9 fractions in aerobic conditions (air, benzaldehyde). In kind it is functional. Put shortly:
as §2

The species entered for experiment [37] is Rattus norvegicus. The experiment is described as follows: Bioreduction experiment was conducted by incubation of the sulfoxides with rat liver S-9 fractions in aerobic conditions (N2, 2-hydroxypyrimidine). Format: functional. Put shortly:
as §2

The species named for experiment [38] is Rattus norvegicus. Put plainly: Bioreduction experiment was conducted by incubation of the sulfoxides with rat liver S-9 fractions under aerobic(air) with conditions boiled S-9 fractions. Format: functional. The procedure, abridged: as §4

In turn, `Cl.ClCCN(CCCl)c1ccc(Sc2ccc(Nc3c4ccccc4nc4ccccc34)cc2)cc1` came in with an IC50 in experiment [1] of 1.93 µM. Besides, the Cytotoxicity in experiment [2] was found to be 1.

As to `[O-][s+]1c2ccccc2c2ccccc21`, the Bioreduction in [3] came out at 0%; in [5] it was 0%; in experiment [6] it was 4.4%. Besides, the E in [4] is reported as 1.82 -V.

In [1], `Nc1ccc(S(=O)(=O)c2ccc(N(CCCl)CCCl)cc2)cc1` returned an IC50 of 26.9 µM. Also, the Cytotoxicity in experiment [2] is 0.09.

In experiment [1], `Nc1ccc(Sc2ccc(N(CCCl)CCCl)cc2)cc1` had a 50% inhibitory concentration (IC50) of 2.49 µM. In addition, the Cytotoxicity in experiment [2] amounted to 1.

With `[O-][S+](c1ccc(N(CCCl)CCCl)cc1)c1ccc(N(CCCl)CCCl)cc1`, the IC90 was 184 µM in experiment [7] and 3090 µM in experiment [16]. For the same compound, the Bioreduction in experiment [8], in experiment [9], in [10], in experiment [11], in experiment [12] and in [13] was 0% in each case. Also, the Bioreduction in experiment [15] was determined as 0%. Moreover, the E in experiment [4] is 2.63 -V. Moreover, the Selectivity in experiment [14] was found to be 17.

In the case of `O=[N+]([O-])c1ccc([S+]([O-])c2ccc(N(CCCl)CCCl)cc2)cc1` (configuration not stated), in experiment [1], the IC50 turned out to be 21.9 µM. Besides, the IC90 came out at 182 µM in experiment [17] and 3680 µM in [18]. The Cytotoxicity in experiment [2] amounted to 0.1. The Selectivity in experiment [14] is 20.

As to `Nc1ccc([S+]([O-])c2ccc(N(CCCl)CCCl)cc2)cc1` (configuration not stated), the Bioreduction in experiment [19] came out at 4.42%; in experiment [20] it was 16%; in [21], 8.5%; in experiment [3], 0%; in [22] it was 42.1%; in experiment [23], 12.92%. For the same compound, the Bioreduction in [24] is recorded as 1.75%; in experiment [25] it was 1.05%; in experiment [26], 1.14%; in [27], 9%; in experiment [28], 0.37%; in [29], 0%. Further, the Bioreduction amounted to 1.6% in [30]; 0% in experiment [31]; 0 nmol/mg in [32]; 9.75% in experiment [33]; 0% in [34]; 0% in experiment [35]. Besides, the Bioreduction in experiment [36] is given as 0%; in experiment [5], 0%; in experiment [37] it was 4.5%; in [38], 0%; in experiment [6], 5%. The compound also came in with an IC50 in experiment [1] of 30 µM. In addition, the figures for the IC90 in experiment [17] and in [18] were 185 µM and 2800 µM, respectively. The Cytotoxicity in [2] was 0.08. In addition, in experiment [4], the E was 2.55 -V. For the same compound, the Selectivity in [14] stood at 15.

In [1], `O=[N+]([O-])c1ccc(Sc2ccc(N(CCCl)CCCl)cc2)cc1` gave a 50% inhibitory concentration (IC50) of 2.25 µM. Also, the Cytotoxicity in [2] stood at 1.
